Experimental data as given in ChEMBL document CHEMBL5303300, “EUbOPEN Chemogenomics Library - Multiplex” (2023).
Values joined by “and” are separate entries in the source; they are usually repeats but may differ in a detail not shown here. Identical values can stand only once.

Tested on: Fibroblast
Assay: Multiplex assay against human fibroblast
Assay type: toxicity, cell-based
Settings: number of replicates 2
Procedure, shortened: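 Hoechst33342, BioTracker Green Microtubule Cytoskeleton Dye, MitoTracker Red and Annexin V Alexa Fluor 680 were added to live cells at seeding, and imaging on a CQ1 microscope at 37°C and 5% CO2 followed compound addition. Gating by CellPathfinder machine learning separated cells into Hoechst high-intensity objects or normal cells, then normal cells into healthy, pyknosed or fragmented nuclei, then pyknosed cells into mitotic or apoptotic. Per cents of healthy-nucleus cells are reported for the tubulin, mitochondrial-mass and membrane-permeability phenotypes.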

[1] = 12 h, 1 µM, compound concentration 1 uM
[2] = 12 h, 10 µM, compound concentration 10 uM
[3] = 24 h, 1 µM, compound concentration 1 uM
[4] = 24 h, 10 µM, compound concentration 10 uM
[5] = 48 h, 1 µM, compound concentration 1 uM
[6] = 48 h, 10 µM, compound concentration 10 uM

SMILES: CC(C)(C)c1cnc(CSc2cnc(NC(=O)C3CCNCC3)s2)o1 [BMS-387032]
- Population Apoptotic (%) [1]: 56% and 46%
- Population Fragmented Nuclei (%) [1]: 8% and 6%
- Population Healthy Nuclei (%) [1]: 60% and 72%
- Population Hoechst High Intensity Objects (%) [1]: 0%
- Population Membrane Permeable-Phenotype (%) [1]: 6% and 7%
- Population Mitochondria Different-Phenotype (%) [1]: 0% and 2%
- Population Mitotic Cells (%) [1]: 43% and 53%
- Population Normal (%) [1]: 100%
- Population Pyknosed Nuclei (%) [1]: 31% and 21%
- Population Tubulin-Different-Phenotype (%) [1]: 15% and 16%
- Total Cell Count [1]: 96 and 204
- Population Apoptotic (%) [2]: 46% and 38%
- Population Fragmented Nuclei (%) [2]: 7% and 9%
- Population Healthy Nuclei (%) [2]: 58% and 67%
- Population Hoechst High Intensity Objects (%) [2]: 0%
- Population Membrane Permeable-Phenotype (%) [2]: 3% and 6%
- Population Mitochondria Different-Phenotype (%) [2]: 4% and 8%
- Population Mitotic Cells (%) [2]: 53% and 61%
- Population Normal (%) [2]: 100%
- Population Pyknosed Nuclei (%) [2]: 33% and 23%
- Population Tubulin-Different-Phenotype (%) [2]: 37% and 43%
- Total Cell Count [2]: 141 and 213
- Population Apoptotic (%) [3]: 64% and 54%
- Population Fragmented Nuclei (%) [3]: 12% and 10%
- Population Healthy Nuclei (%) [3]: 61% and 63%
- Population Hoechst High Intensity Objects (%) [3]: 0%
- Population Membrane Permeable-Phenotype (%) [3]: 7% and 9%
- Population Mitochondria Different-Phenotype (%) [3]: 0% and 1%
- Population Mitotic Cells (%) [3]: 35% and 45%
- Population Normal (%) [3]: 100%
- Population Pyknosed Nuclei (%) [3]: 26%
- Population Tubulin-Different-Phenotype (%) [3]: 21% and 18%
- Total Cell Count [3]: 106 and 208
- Population Apoptotic (%) [4]: 52% and 71%
- Population Fragmented Nuclei (%) [4]: 12% and 11%
- Population Healthy Nuclei (%) [4]: 49% and 62%
- Population Hoechst High Intensity Objects (%) [4]: 0%
- Population Membrane Permeable-Phenotype (%) [4]: 6% and 7%
- Population Mitochondria Different-Phenotype (%) [4]: 10% and 12%
- Population Mitotic Cells (%) [4]: 47% and 28%
- Population Normal (%) [4]: 100%
- Population Pyknosed Nuclei (%) [4]: 37% and 26%
- Population Tubulin-Different-Phenotype (%) [4]: 41% and 40%
- Total Cell Count [4]: 147 and 198
- Population Apoptotic (%) [5]: 74% and 73%
- Population Fragmented Nuclei (%) [5]: 12% and 14%
- Population Healthy Nuclei (%) [5]: 49% and 52%
- Population Hoechst High Intensity Objects (%) [5]: 0%
- Population Membrane Permeable-Phenotype (%) [5]: 23% and 15%
- Population Mitochondria Different-Phenotype (%) [5]: 2% and 0%
- Population Mitotic Cells (%) [5]: 25% and 26%
- Population Normal (%) [5]: 100%
- Population Pyknosed Nuclei (%) [5]: 38% and 33%
- Population Tubulin-Different-Phenotype (%) [5]: 33% and 30%
- Total Cell Count [5]: 183 and 115
- Population Apoptotic (%) [6]: 64% and 73%
- Population Fragmented Nuclei (%) [6]: 14% and 11%
- Population Healthy Nuclei (%) [6]: 43% and 38%
- Population Hoechst High Intensity Objects (%) [6]: 0%
- Population Membrane Permeable-Phenotype (%) [6]: 10% and 22%
- Population Mitochondria Different-Phenotype (%) [6]: 8% and 16%
- Population Mitotic Cells (%) [6]: 35% and 26%
- Population Normal (%) [6]: 100%
- Population Pyknosed Nuclei (%) [6]: 41% and 49%
- Population Tubulin-Different-Phenotype (%) [6]: 44% and 58%
- Total Cell Count [6]: 194 and 137

SMILES: O=C1NC(=NCc2cccs2)SC1=Cc1ccc2ncccc2c1
- Population Apoptotic (%) [1]: 31% and 38%
- Population Fragmented Nuclei (%) [1]: 17% and 11%
- Population Healthy Nuclei (%) [1]: 65% and 76%
- Population Hoechst High Intensity Objects (%) [1]: 0%
- Population Membrane Permeable-Phenotype (%) [1]: 4% and 3%
- Population Mitochondria Different-Phenotype (%) [1]: 0%
- Population Mitotic Cells (%) [1]: 68% and 61%
- Population Normal (%) [1]: 100%
- Population Pyknosed Nuclei (%) [1]: 16% and 12%
- Population Tubulin-Different-Phenotype (%) [1]: 5% and 6%
- Total Cell Count [1]: 193 and 211
- Population Apoptotic (%) [2]: 50% and 51%
- Population Fragmented Nuclei (%) [2]: 13% and 9%
- Population Healthy Nuclei (%) [2]: 74% and 78%
- Population Hoechst High Intensity Objects (%) [2]: 0%
- Population Membrane Permeable-Phenotype (%) [2]: 2% and 4%
- Population Mitochondria Different-Phenotype (%) [2]: 0% and 1%
- Population Mitotic Cells (%) [2]: 50% and 48%
- Population Normal (%) [2]: 100%
- Population Pyknosed Nuclei (%) [2]: 12%
- Population Tubulin-Different-Phenotype (%) [2]: 34% and 20%
- Total Cell Count [2]: 190 and 238
- Population Apoptotic (%) [3]: 42% and 26%
- Population Fragmented Nuclei (%) [3]: 15% and 10%
- Population Healthy Nuclei (%) [3]: 66% and 72%
- Population Hoechst High Intensity Objects (%) [3]: 0%
- Population Membrane Permeable-Phenotype (%) [3]: 2% and 6%
- Population Mitochondria Different-Phenotype (%) [3]: 0%
- Population Mitotic Cells (%) [3]: 57% and 73%
- Population Normal (%) [3]: 100%
- Population Pyknosed Nuclei (%) [3]: 18% and 17%
- Population Tubulin-Different-Phenotype (%) [3]: 4% and 6%
- Total Cell Count [3]: 183 and 219
- Population Apoptotic (%) [4]: 69% and 61%
- Population Fragmented Nuclei (%) [4]: 10% and 12%
- Population Healthy Nuclei (%) [4]: 82% and 75%
- Population Hoechst High Intensity Objects (%) [4]: 0%
- Population Membrane Permeable-Phenotype (%) [4]: 4% and 2%
- Population Mitochondria Different-Phenotype (%) [4]: 1% and 3%
- Population Mitotic Cells (%) [4]: 30% and 38%
- Population Normal (%) [4]: 100% and 99%
- Population Pyknosed Nuclei (%) [4]: 6% and 12%
- Population Tubulin-Different-Phenotype (%) [4]: 26% and 23%
- Total Cell Count [4]: 191 and 241
- Population Apoptotic (%) [5]: 65% and 75%
- Population Fragmented Nuclei (%) [5]: 17% and 14%
- Population Healthy Nuclei (%) [5]: 65% and 68%
- Population Hoechst High Intensity Objects (%) [5]: 0%
- Population Membrane Permeable-Phenotype (%) [5]: 2% and 3%
- Population Mitochondria Different-Phenotype (%) [5]: 0%
- Population Mitotic Cells (%) [5]: 34% and 25%
- Population Normal (%) [5]: 99% and 100%
- Population Pyknosed Nuclei (%) [5]: 17%
- Population Tubulin-Different-Phenotype (%) [5]: 10% and 6%
- Total Cell Count [5]: 185 and 211
- Population Apoptotic (%) [6]: 73% and 62%
- Population Fragmented Nuclei (%) [6]: 15% and 11%
- Population Healthy Nuclei (%) [6]: 77% and 76%
- Population Hoechst High Intensity Objects (%) [6]: 0%
- Population Membrane Permeable-Phenotype (%) [6]: 0%
- Population Mitochondria Different-Phenotype (%) [6]: 0% and 2%
- Population Mitotic Cells (%) [6]: 26% and 37%
- Population Normal (%) [6]: 100%
- Population Pyknosed Nuclei (%) [6]: 7% and 11%
- Population Tubulin-Different-Phenotype (%) [6]: 30% and 28%
- Total Cell Count [6]: 201 and 239
